In ChEMBL document CHEMBL4406804, “Discovery of a Potent Steroidal Glucocorticoid Receptor Antagonist with Enhanced Selectivity against the Progesterone and Androgen Receptors (OP-3633)” (J Med Chem, 2019):
Converted amounts (≈) assume the structure as drawn. The source made the active and inactive calls. The rule behind the calls is not given here.

Assays:
Progesterone receptor = biological target: T1, Progesterone receptor (Homo sapiens, UniProt P06401); assay: Antagonist activity at human progesterone receptor expressed in CHO-K1 cells harboring firefly luciferase gene after 20 hrs by One-Glo luciferase reporter gene assay; format: cell-based
T1 sequence (P06401 whole entry): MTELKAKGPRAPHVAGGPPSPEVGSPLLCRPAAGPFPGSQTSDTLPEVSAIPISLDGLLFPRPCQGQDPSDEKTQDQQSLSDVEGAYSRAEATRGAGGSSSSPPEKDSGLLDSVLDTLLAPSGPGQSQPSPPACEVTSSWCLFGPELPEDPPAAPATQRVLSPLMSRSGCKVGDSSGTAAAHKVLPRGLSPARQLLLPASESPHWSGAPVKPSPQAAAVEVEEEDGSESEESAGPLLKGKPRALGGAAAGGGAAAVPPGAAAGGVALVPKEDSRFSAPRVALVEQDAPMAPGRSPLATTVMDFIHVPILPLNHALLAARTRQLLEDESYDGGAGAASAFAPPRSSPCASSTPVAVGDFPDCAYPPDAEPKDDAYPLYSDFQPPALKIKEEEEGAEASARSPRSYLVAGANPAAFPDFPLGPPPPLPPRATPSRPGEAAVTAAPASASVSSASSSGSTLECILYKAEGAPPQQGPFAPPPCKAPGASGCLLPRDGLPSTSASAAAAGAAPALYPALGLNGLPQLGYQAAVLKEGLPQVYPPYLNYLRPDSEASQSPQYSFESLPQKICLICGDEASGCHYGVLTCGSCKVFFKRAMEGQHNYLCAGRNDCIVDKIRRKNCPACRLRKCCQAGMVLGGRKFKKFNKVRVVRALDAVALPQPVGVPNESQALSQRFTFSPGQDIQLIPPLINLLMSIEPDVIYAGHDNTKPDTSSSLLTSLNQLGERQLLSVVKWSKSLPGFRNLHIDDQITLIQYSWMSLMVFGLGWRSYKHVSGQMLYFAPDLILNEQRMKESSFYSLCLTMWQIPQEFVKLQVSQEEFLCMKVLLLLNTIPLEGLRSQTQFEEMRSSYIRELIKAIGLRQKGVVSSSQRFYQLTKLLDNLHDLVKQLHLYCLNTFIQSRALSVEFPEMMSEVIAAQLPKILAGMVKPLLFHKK
In short: (§1)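 Cell-based luciferase reporter assays for GR, AR and PR, run in agonist and antagonist modes. Potency and Emax are averages of at least two determinations, reported with SD.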

Androgen receptor [1] = biological target: T2, Androgen receptor (Homo sapiens, UniProt P10275); assay: Antagonist activity at human androgen receptor in human LNCAP cells harboring firefly luciferase gene after 20 hrs by One-Glo luciferase reporter gene assay; format: cell-based; in short: as §1
T2 sequence (P10275 whole entry): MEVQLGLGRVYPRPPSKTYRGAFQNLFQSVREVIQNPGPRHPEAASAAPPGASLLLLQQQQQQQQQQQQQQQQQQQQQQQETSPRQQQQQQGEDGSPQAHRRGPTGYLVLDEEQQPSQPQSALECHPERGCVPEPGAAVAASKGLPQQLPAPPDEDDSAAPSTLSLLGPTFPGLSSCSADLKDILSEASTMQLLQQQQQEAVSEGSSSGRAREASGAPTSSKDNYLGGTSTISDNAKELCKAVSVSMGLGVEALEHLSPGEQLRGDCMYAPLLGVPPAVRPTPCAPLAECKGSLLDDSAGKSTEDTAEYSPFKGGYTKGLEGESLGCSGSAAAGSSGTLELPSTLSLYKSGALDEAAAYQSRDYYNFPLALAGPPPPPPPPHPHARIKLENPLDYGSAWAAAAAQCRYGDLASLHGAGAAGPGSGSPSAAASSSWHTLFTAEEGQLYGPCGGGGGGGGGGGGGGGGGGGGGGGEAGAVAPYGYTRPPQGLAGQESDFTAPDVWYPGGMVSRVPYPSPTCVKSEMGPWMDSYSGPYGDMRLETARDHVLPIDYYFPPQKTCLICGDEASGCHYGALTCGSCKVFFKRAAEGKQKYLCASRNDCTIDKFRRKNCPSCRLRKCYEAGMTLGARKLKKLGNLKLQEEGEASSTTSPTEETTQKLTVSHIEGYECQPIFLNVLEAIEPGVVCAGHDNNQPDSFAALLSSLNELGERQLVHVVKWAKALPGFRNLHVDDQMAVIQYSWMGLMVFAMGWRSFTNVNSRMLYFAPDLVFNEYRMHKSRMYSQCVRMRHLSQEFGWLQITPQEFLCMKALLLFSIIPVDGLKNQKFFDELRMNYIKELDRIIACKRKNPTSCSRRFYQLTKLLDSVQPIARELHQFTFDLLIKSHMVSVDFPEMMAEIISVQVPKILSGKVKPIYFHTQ

Androgen receptor [2] = biological target: T2, Androgen receptor; assay: Agonist activity at human androgen receptor in human LNCAP cells harboring firefly luciferase gene after 20 hrs by One-Glo luciferase reporter gene assay; format: cell-based
Glucocorticoid receptor [3] = biological target: T3, Glucocorticoid receptor (Homo sapiens, UniProt P04150); assay: Antagonist activity at human glucocorticoid receptor expressed in CHO-K1 cells harboring firefly luciferase gene after 20 hrs by One-Glo luciferase reporter gene assay; format: cell-based
T3 sequence (P04150 whole entry): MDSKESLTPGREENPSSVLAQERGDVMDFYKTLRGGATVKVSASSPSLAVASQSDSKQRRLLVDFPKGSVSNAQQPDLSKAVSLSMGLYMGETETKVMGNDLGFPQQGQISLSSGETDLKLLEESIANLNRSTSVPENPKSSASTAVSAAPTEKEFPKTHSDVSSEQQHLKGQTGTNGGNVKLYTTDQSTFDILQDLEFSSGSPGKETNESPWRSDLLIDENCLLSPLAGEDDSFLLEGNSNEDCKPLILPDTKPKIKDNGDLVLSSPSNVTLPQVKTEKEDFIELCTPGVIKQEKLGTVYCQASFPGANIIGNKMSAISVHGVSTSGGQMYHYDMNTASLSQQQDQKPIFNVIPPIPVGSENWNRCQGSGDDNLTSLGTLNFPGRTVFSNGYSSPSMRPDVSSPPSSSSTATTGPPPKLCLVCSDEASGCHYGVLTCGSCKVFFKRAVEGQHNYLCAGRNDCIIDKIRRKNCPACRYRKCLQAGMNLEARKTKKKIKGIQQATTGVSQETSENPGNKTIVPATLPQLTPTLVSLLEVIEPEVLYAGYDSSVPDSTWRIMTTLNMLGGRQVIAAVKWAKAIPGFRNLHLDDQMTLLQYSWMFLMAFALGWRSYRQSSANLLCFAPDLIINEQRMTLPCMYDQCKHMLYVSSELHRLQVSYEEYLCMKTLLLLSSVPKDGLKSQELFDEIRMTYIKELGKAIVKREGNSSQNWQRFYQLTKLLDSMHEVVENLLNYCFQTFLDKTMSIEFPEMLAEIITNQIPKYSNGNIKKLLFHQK

[4] = biological target: T4, Progesterone receptor (Homo sapiens) (UniProt P06401); assay: Agonist activity at human progesterone receptor expressed in CHO-K1 cells harboring firefly luciferase gene after 20 hrs by One-Glo luciferase reporter gene assay; format: cell-based; in short: as §1
T4 sequence (whole entry): T1 sequence (P06401 whole entry)

Androgen receptor [5] = biological target: T2, Androgen receptor; assay: Agonist activity at human androgen receptor in human LNCAP cells harboring firefly luciferase gene after 20 hrs by One-Glo luciferase reporter gene assay relative to mifepristone; format: cell-based; in short: as §1
[6] = biological target: T5, Glucocorticoid receptor (Homo sapiens) (UniProt P04150); assay: Antagonist activity at human glucocorticoid receptor expressed in CHO-K1 cells harboring firefly luciferase gene assessed as inhibition of glucocorticoid receptor activity at 0.01 to 10000 nM after 20 hrs by One-Glo luciferase reporter gene assay relative to mifepristone; format: cell-based; design: scale not given: the % may be the effect or the level left; in short: as §1
T5 sequence (whole entry): T3 sequence (P04150 whole entry)

CYP3A4 = CYP3A4 (Homo sapiens, UniProt P08684); assay: Inhibition of CYP3A4 (unknown origin) at 10 uM using midazolam as substrate relative to control; format: ADME; details: probe midazolam
CYP3A4, sequence (P08684 whole entry): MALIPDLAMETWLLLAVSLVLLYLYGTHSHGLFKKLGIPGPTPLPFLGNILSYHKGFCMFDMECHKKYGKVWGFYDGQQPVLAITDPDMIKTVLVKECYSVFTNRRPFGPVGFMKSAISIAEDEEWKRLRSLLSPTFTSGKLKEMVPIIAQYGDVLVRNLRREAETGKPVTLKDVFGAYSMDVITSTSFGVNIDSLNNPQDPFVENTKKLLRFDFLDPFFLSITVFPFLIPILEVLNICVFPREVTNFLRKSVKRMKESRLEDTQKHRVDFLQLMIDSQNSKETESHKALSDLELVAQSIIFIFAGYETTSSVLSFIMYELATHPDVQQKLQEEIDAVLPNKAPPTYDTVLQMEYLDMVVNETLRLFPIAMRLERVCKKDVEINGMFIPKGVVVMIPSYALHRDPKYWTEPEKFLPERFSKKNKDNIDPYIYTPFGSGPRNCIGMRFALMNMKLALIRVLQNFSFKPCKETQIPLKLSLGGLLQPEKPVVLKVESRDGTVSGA

CYP2C8 = biological target: T6, CYP2C8 (Homo sapiens, UniProt P10632); assay: Inhibition of CYP2C8 (unknown origin) at 10 uM using paclitaxel as substrate relative to control; format: ADME; details: probe paclitaxel
T6 sequence (P10632 whole entry): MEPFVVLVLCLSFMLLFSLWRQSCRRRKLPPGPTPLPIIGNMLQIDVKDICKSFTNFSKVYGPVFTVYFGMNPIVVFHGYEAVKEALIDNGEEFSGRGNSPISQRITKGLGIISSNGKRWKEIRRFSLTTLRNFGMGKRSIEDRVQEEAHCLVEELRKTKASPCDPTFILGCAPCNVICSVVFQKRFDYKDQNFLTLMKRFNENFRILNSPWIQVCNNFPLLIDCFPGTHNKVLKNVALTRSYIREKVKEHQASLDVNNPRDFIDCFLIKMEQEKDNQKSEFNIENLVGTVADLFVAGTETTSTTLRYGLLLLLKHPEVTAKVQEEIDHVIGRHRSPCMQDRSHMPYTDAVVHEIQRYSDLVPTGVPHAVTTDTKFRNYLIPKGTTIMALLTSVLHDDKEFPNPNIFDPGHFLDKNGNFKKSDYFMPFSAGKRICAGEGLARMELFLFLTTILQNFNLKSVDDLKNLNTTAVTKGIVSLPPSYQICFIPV

Homo sapiens = species on record: Homo sapiens; assay: Selectivity ratio, ratio of IC50 for human androgen receptor in human LNCAP cells to IC50 for human glucocorticoid receptor expressed in CHO-K1 cells harboring firefly luciferase gene; format: cell-based
Glucocorticoid receptor [7] = biological target: T3, Glucocorticoid receptor; assay: Displacement of fluormone tracer from full length human recombinant glucocorticoid receptor expressed in baculovirus expression system incubated for 2 hrs by competitive fluorescence polarization binding assay
Glucocorticoid receptor [8] = biological target: T3, Glucocorticoid receptor; assay: Antagonist activity at human glucocorticoid receptor expressed in CHO-K1 cells assessed as inhibition of glucocorticoid receptor-dexamethasone coactivator protein-protein interaction incubated for 24 hrs by bioluminescence assay; format: cell-based
[9] = Solubility of compound in fasted state simulated gastric fluid at pH 1.2; format: physicochemical
[10] = Solubility of compound in PBS at pH 7.4; format: physicochemical
[11] = Solubility of compound in fasted state simulated intestinal fluid at pH 6.5; format: physicochemical

Compound | IC50 (Progesterone receptor) [nM] | IC50 (Androgen receptor [1]) [nM] | EC50 (Androgen receptor [2]) [nM] | IC50 (Glucocorticoid receptor [3]) [nM] | agonist activity [4] | Emax at 20 h (Androgen receptor [5]) [%] | Activity [6] [%] | inhibition at 10 µM (CYP3A4) [%] | inhibition at 10 µM (CYP2C8) [%] | Ratio (Homo sapiens) | IC50 (Glucocorticoid receptor [7]) [nM] | IC50 (Glucocorticoid receptor [8]) [nM] | solubility [9] [µM] | solubility [10] [µM] | solubility [11] [µM]
CN(C)c1ccc([C@H]2C[C@@]3(C)[C@@H](CC[C@@]3(O)C#CC3CC3)[C@@H]3CCC4=CC(=O)CC[C@]4(C)[C@H]32)cc1 | 1490 | 1450 | > 2500 | 28.5 | inactive | 5.4 | 100 | 53 | 70 |  |  |  |  |  | 
CC(C)(C)C#C[C@]1(O)CC[C@H]2[C@@H]3CCC4=CC(=O)CC[C@@H]4[C@H]3[C@@H](c3ccc(N4CCOCC4)cc3)C[C@@]21C | 4.8 | 208 | > 2500 | 10.3 | inactive | 5.1 | 100 |  |  | 10 to 30 |  |  |  |  | 
CN(C)c1ccc([C@H]2C[C@@]3(C)[C@@H](CC[C@@]3(O)C#CC(C)(C)C)[C@@H]3CCC4=CC(=O)CC[C@]4(C)[C@H]32)cc1 | 2490 | > 5000 | > 2500 | 33.6 | inactive | 7.4 | 100 | 71 | 84 | 70 |  |  |  |  | 
CN(C)c1ccc([C@H]2C[C@@]3(C)[C@@H](CC[C@@]3(O)C#CC(C)(C)C)[C@@H]3CCC4=CC(=O)CCC4=C32)cc1 | 14.4 | 129 |  |  | inactive |  | 100 |  |  | 10 to 30 | 8 | 7.5 |  |  | 
CC#C[C@]1(O)CC[C@H]2[C@@H]3CCC4=CC(=O)CCC4=C3[C@@H](c3ccc(N(C)C)cc3)C[C@@]21C [MIFEPRISTONE] |  |  |  |  |  |  |  |  |  |  |  |  | > 1160 | 3 (≈ 1.29 µg/mL) | 5.4 (≈ 2.32 µg/mL)
